system: Acinetobacter baumannii; experiment: Synergistic antibacterial activity against Acinetobacter baumannii PR363 producing OXA-23 assessed as cefepime MIC at 8 ug/ml by broth microdilution method; type: functional; settings: dose 8 µg/ml

Structure (SMILES) | MIC [µg/mL]
N#C[C@@H]1CC[C@@H]2CN1C(=O)N2OS(=O)(=O)[O-].[Na+] | 8

system: Klebsiella pneumoniae; experiment: Synergistic antibacterial activity against Klebsiella pneumoniae 901/1860 producing KPC-3 assessed as cefepime MIC at 8 ug/ml by broth microdilution method; type: functional; settings: dose 8 µg/ml

Structure (SMILES) | MIC [µg/mL]
N#C[C@@H]1CC[C@@H]2CN1C(=O)N2OS(=O)(=O)[O-].[Na+] | ≤ 0.12

system: Bacteria; experiment: Inhibition of bacteria PDC-3 assessed as half life using nitrocefin as substrate; settings: not given

Structure (SMILES) | T1/2 [min]
N#C[C@@H]1CC[C@@H]2CN1C(=O)N2OS(=O)(=O)[O-].[Na+] | 4.1

system: Klebsiella pneumoniae; experiment: Synergistic antibacterial activity against Klebsiella pneumoniae 1354/2241 producing KPC-3 assessed as cefepime MIC at 8 ug/ml by broth microdilution method; type: functional; settings: dose 8 µg/ml
Method in brief: (§1)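 Broth microdilution per CLSI guidelines, using custom frozen panels. […] Each partner drug was also tested alone. MICs were run in triplicate and the modal value is reported.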

Structure (SMILES) | MIC [µg/mL]
N#C[C@@H]1CC[C@@H]2CN1C(=O)N2OS(=O)(=O)[O-].[Na+] | ≤ 0.12

system: Acinetobacter baumannii; experiment: Synergistic antibacterial activity against Acinetobacter baumannii PR408 producing OXA-24/40 assessed as meropenem MIC at 4 ug/ml by broth microdilution method; type: functional; settings: dose 4 µg/ml

Structure (SMILES) | MIC [µg/mL]
N#C[C@@H]1CC[C@@H]2CN1C(=O)N2OS(=O)(=O)[O-].[Na+] | > 16

system: Klebsiella pneumoniae; experiment: Synergistic antibacterial activity against Klebsiella pneumoniae 935/1884 producing KPC-3 assessed as cefepime MIC at 4 ug/ml by broth microdilution method; type: functional; settings: dose 4 µg/ml

Structure (SMILES) | MIC [µg/mL]
N#C[C@@H]1CC[C@@H]2CN1C(=O)N2OS(=O)(=O)[O-].[Na+] | 0.25

system: Acinetobacter baumannii; experiment: Synergistic antibacterial activity against ADC deleted Acinetobacter baumannii assessed as meropenem MIC at 8 ug/ml by broth microdilution method; type: functional; settings: dose 8 µg/ml

Structure (SMILES) | MIC [µg/mL]
N#C[C@@H]1CC[C@@H]2CN1C(=O)N2OS(=O)(=O)[O-].[Na+] | ≤ 0.12

system: Acinetobacter baumannii; experiment: Synergistic antibacterial activity against Acinetobacter baumannii PR359 producing OXA-23 assessed as meropenem MIC at 8 ug/ml by broth microdilution method; type: functional; settings: dose 8 µg/ml
Method in brief: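 Broth microdilution per CLSI guidelines in frozen panels. Test compound held at fixed 8 mg/L while the partner β-lactam concentration was increased. Run in triplicate; modal MIC reported.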

Structure (SMILES) | MIC [µg/mL]
N#C[C@@H]1CC[C@@H]2CN1C(=O)N2OS(=O)(=O)[O-].[Na+] | 4

system: Klebsiella pneumoniae; experiment: Synergistic antibacterial activity against Klebsiella pneumoniae 1084/1957 producing KPC-3 assessed as meropenem MIC at 8 ug/ml by broth microdilution method; type: functional; settings: dose 8 µg/ml; method in brief: as §1

Structure (SMILES) | MIC [µg/mL]
N#C[C@@H]1CC[C@@H]2CN1C(=O)N2OS(=O)(=O)[O-].[Na+] | ≤ 0.12

system: Klebsiella pneumoniae; experiment: Synergistic antibacterial activity against Klebsiella pneumoniae 972/1910 producing KPC-3 assessed as meropenem MIC at 4 ug/ml by broth microdilution method; type: functional; settings: dose 4 µg/ml

Structure (SMILES) | MIC [µg/mL]
N#C[C@@H]1CC[C@@H]2CN1C(=O)N2OS(=O)(=O)[O-].[Na+] | ≤ 0.12

system: Escherichia coli; experiment: Synergistic antibacterial activity against Escherichia coli DH10B assessed as meropenem MIC at 8 ug/ml by broth microdilution method; type: functional; settings: dose 8 µg/ml

Structure (SMILES) | MIC [µg/mL]
N#C[C@@H]1CC[C@@H]2CN1C(=O)N2OS(=O)(=O)[O-].[Na+] | ≤ 0.12

system: Escherichia coli; experiment: Synergistic antibacterial activity against Escherichia coli DH10B transfected with pBR322-catI-KPC-2 assessed as meropenem MIC at 4 ug/ml by broth microdilution method; type: functional; settings: dose 4 µg/ml; method in brief: as §1

Structure (SMILES) | MIC [µg/mL]
N#C[C@@H]1CC[C@@H]2CN1C(=O)N2OS(=O)(=O)[O-].[Na+] | ≤ 0.12

system: Klebsiella pneumoniae; experiment: Antibacterial activity against Klebsiella pneumoniae jefferson 1775 producing OXA-48 by broth microdilution method; type: functional; settings: not given

Structure (SMILES) | MIC [µg/mL]
N#C[C@@H]1CC[C@@H]2CN1C(=O)N2OS(=O)(=O)[O-].[Na+] | > 16

system: Escherichia coli; experiment: Synergistic antibacterial activity against Escherichia coli DH10B transfected with pBC SK (-) PDC-3 assessed as cefepime MIC at 8 ug/ml by broth microdilution method; type: functional; settings: dose 8 µg/ml; method in brief: as §1

Structure (SMILES) | MIC [µg/mL]
N#C[C@@H]1CC[C@@H]2CN1C(=O)N2OS(=O)(=O)[O-].[Na+] | ≤ 0.12

system: Klebsiella pneumoniae; experiment: Synergistic antibacterial activity against Klebsiella pneumoniae jefferson 1773 producing OXA-181 assessed as cefepime MIC at 4 ug/ml by broth microdilution method; type: functional; settings: dose 4 µg/ml

Structure (SMILES) | MIC [µg/mL]
N#C[C@@H]1CC[C@@H]2CN1C(=O)N2OS(=O)(=O)[O-].[Na+] | 1

system: Acinetobacter baumannii; experiment: Synergistic antibacterial activity against Acinetobacter baumannii PR363 producing OXA-23 assessed as meropenem MIC at 4 ug/ml by broth microdilution method; type: functional; settings: dose 4 µg/ml

Structure (SMILES) | MIC [µg/mL]
N#C[C@@H]1CC[C@@H]2CN1C(=O)N2OS(=O)(=O)[O-].[Na+] | 4

system: Klebsiella pneumoniae; experiment: Synergistic antibacterial activity against Klebsiella pneumoniae NY BS producing OXA-232 assessed as cefepime MIC at 4 ug/ml by broth microdilution method; type: functional; settings: dose 4 µg/ml

Structure (SMILES) | MIC [µg/mL]
N#C[C@@H]1CC[C@@H]2CN1C(=O)N2OS(=O)(=O)[O-].[Na+] | 0.5

system: Escherichia coli; experiment: Synergistic antibacterial activity against Escherichia coli DH10B transfected with pBC SK (-) KPC-3 assessed as cefepime MIC at 4 ug/ml by broth microdilution method; type: functional; settings: dose 4 µg/ml

Structure (SMILES) | MIC [µg/mL]
N#C[C@@H]1CC[C@@H]2CN1C(=O)N2OS(=O)(=O)[O-].[Na+] | ≤ 0.12

system: Klebsiella pneumoniae; experiment: Synergistic antibacterial activity against Klebsiella pneumoniae 776/1742 producing KPC-2 assessed as cefepime MIC at 4 ug/ml by broth microdilution method; type: functional; settings: dose 4 µg/ml

Structure (SMILES) | MIC [µg/mL]
N#C[C@@H]1CC[C@@H]2CN1C(=O)N2OS(=O)(=O)[O-].[Na+] | 1

system: Acinetobacter baumannii; experiment: Synergistic antibacterial activity against Acinetobacter baumannii PR448 producing OXA-23 assessed as meropenem MIC at 4 ug/ml by broth microdilution method; type: functional; settings: dose 4 µg/ml

Structure (SMILES) | MIC [µg/mL]
N#C[C@@H]1CC[C@@H]2CN1C(=O)N2OS(=O)(=O)[O-].[Na+] | 2

system: Pseudomonas aeruginosa; experiment: Synergistic antibacterial activity against Pseudomonas aeruginosa 839 assessed as cefepime MIC at 8 ug/ml by broth microdilution method; type: functional; settings: dose 8 µg/ml

Structure (SMILES) | MIC [µg/mL]
N#C[C@@H]1CC[C@@H]2CN1C(=O)N2OS(=O)(=O)[O-].[Na+] | 8

system: Acinetobacter baumannii; experiment: Synergistic antibacterial activity against ADC deleted Acinetobacter baumannii transfected with pWH1266 producing OXA-24/40 assessed as cefepime MIC at 8 ug/ml by broth microdilution method; type: functional; settings: dose 8 µg/ml

Structure (SMILES) | MIC [µg/mL]
N#C[C@@H]1CC[C@@H]2CN1C(=O)N2OS(=O)(=O)[O-].[Na+] | 16

system: Klebsiella pneumoniae; experiment: Synergistic antibacterial activity against Klebsiella pneumoniae 1108/1989 producing KPC-3 assessed as meropenem MIC at 4 ug/ml by broth microdilution method; type: functional; settings: dose 4 µg/ml; method in brief: as §1

Structure (SMILES) | MIC [µg/mL]
N#C[C@@H]1CC[C@@H]2CN1C(=O)N2OS(=O)(=O)[O-].[Na+] | ≤ 0.12

system: Acinetobacter baumannii; experiment: Synergistic antibacterial activity against Acinetobacter baumannii PR359 producing OXA-23 assessed as cefepime MIC at 4 ug/ml by broth microdilution method; type: functional; settings: dose 4 µg/ml

Structure (SMILES) | MIC [µg/mL]
N#C[C@@H]1CC[C@@H]2CN1C(=O)N2OS(=O)(=O)[O-].[Na+] | 8

system: Klebsiella pneumoniae; experiment: Synergistic antibacterial activity against Klebsiella pneumoniae 11978 producing OXA-48 assessed as meropenem MIC at 8 ug/ml by broth microdilution method; type: functional; settings: dose 8 µg/ml; method in brief: as §1

Structure (SMILES) | MIC [µg/mL]
N#C[C@@H]1CC[C@@H]2CN1C(=O)N2OS(=O)(=O)[O-].[Na+] | ≤ 0.12

system: Escherichia coli; experiment: Synergistic antibacterial activity against Escherichia coli DH10B transfected with pBC SK (-) KPC-2 assessed as meropenem MIC at 8 ug/ml by broth microdilution method; type: functional; settings: dose 8 µg/ml

Structure (SMILES) | MIC [µg/mL]
N#C[C@@H]1CC[C@@H]2CN1C(=O)N2OS(=O)(=O)[O-].[Na+] | ≤ 0.12

system: Klebsiella pneumoniae; experiment: Synergistic antibacterial activity against Klebsiella pneumoniae jefferson 1773 producing OXA-181 assessed as cefepime MIC at 8 ug/ml by broth microdilution method; type: functional; settings: dose 8 µg/ml

Structure (SMILES) | MIC [µg/mL]
N#C[C@@H]1CC[C@@H]2CN1C(=O)N2OS(=O)(=O)[O-].[Na+] | 1

system: Acinetobacter baumannii; experiment: Synergistic antibacterial activity against Acinetobacter baumannii PR381 producing OXA-24/40 assessed as meropenem MIC at 8 ug/ml by broth microdilution method; type: functional; settings: dose 8 µg/ml

Structure (SMILES) | MIC [µg/mL]
N#C[C@@H]1CC[C@@H]2CN1C(=O)N2OS(=O)(=O)[O-].[Na+] | > 16

system: Acinetobacter baumannii; experiment: Synergistic antibacterial activity against Acinetobacter baumannii PR440 producing OXA-23/24/40 assessed as cefepime MIC at 8 ug/ml by broth microdilution method; type: functional; settings: dose 8 µg/ml

Structure (SMILES) | MIC [µg/mL]
N#C[C@@H]1CC[C@@H]2CN1C(=O)N2OS(=O)(=O)[O-].[Na+] | > 16

system: Klebsiella pneumoniae; experiment: Synergistic antibacterial activity against Klebsiella pneumoniae CAV 1543 producing OXA-48 assessed as meropenem MIC at 4 ug/ml by broth microdilution method; type: functional; settings: dose 4 µg/ml

Structure (SMILES) | MIC [µg/mL]
N#C[C@@H]1CC[C@@H]2CN1C(=O)N2OS(=O)(=O)[O-].[Na+] | ≤ 0.12

system: Escherichia coli; experiment: Synergistic antibacterial activity against Escherichia coli DH10B transfected with pBC SK (-) KPC-3 assessed as cefepime MIC at 8 ug/ml by broth microdilution method; type: functional; settings: dose 8 µg/ml

Structure (SMILES) | MIC [µg/mL]
N#C[C@@H]1CC[C@@H]2CN1C(=O)N2OS(=O)(=O)[O-].[Na+] | ≤ 0.12

system: Klebsiella pneumoniae; experiment: Synergistic antibacterial activity against Klebsiella pneumoniae CAV 1636 producing OXA-181 assessed as cefepime MIC at 4 ug/ml by broth microdilution method; type: functional; settings: dose 4 µg/ml

Structure (SMILES) | MIC [µg/mL]
N#C[C@@H]1CC[C@@H]2CN1C(=O)N2OS(=O)(=O)[O-].[Na+] | 0.5

system: Klebsiella pneumoniae; experiment: Synergistic antibacterial activity against Klebsiella pneumoniae 901/1860 producing KPC-3 assessed as meropenem MIC at 4 ug/ml by broth microdilution method; type: functional; settings: dose 4 µg/ml

Structure (SMILES) | MIC [µg/mL]
N#C[C@@H]1CC[C@@H]2CN1C(=O)N2OS(=O)(=O)[O-].[Na+] | ≤ 0.12

system: Acinetobacter baumannii; experiment: Synergistic antibacterial activity against Acinetobacter baumannii PR323 producing OXA-24/40 assessed as meropenem MIC at 8 ug/ml by broth microdilution method; type: functional; settings: dose 8 µg/ml

Structure (SMILES) | MIC [µg/mL]
N#C[C@@H]1CC[C@@H]2CN1C(=O)N2OS(=O)(=O)[O-].[Na+] | 16

system: Escherichia coli; experiment: Synergistic antibacterial activity against Escherichia coli DH10B transfected with pBC SK (-) OXA-48 assessed as cefepime MIC at 8 ug/ml by broth microdilution method; type: functional; settings: dose 8 µg/ml; method in brief: as §1

Structure (SMILES) | MIC [µg/mL]
N#C[C@@H]1CC[C@@H]2CN1C(=O)N2OS(=O)(=O)[O-].[Na+] | ≤ 0.12

system: Klebsiella pneumoniae; experiment: Synergistic antibacterial activity against Klebsiella pneumoniae jefferson 1775 producing OXA-48 assessed as meropenem MIC at 8 ug/ml by broth microdilution method; type: functional; settings: dose 8 µg/ml

Structure (SMILES) | MIC [µg/mL]
N#C[C@@H]1CC[C@@H]2CN1C(=O)N2OS(=O)(=O)[O-].[Na+] | ≤ 0.12

system: Acinetobacter baumannii; experiment: Synergistic antibacterial activity against Acinetobacter baumannii PR474 producing OXA-23/24/40 assessed as cefepime MIC at 8 ug/ml by broth microdilution method; type: functional; settings: dose 8 µg/ml

Structure (SMILES) | MIC [µg/mL]
N#C[C@@H]1CC[C@@H]2CN1C(=O)N2OS(=O)(=O)[O-].[Na+] | 8

system: Klebsiella pneumoniae; experiment: Synergistic antibacterial activity against Klebsiella pneumoniae 1084/1957 producing KPC-3 assessed as cefepime MIC at 8 ug/ml by broth microdilution method; type: functional; settings: dose 8 µg/ml; method in brief: as §1

Structure (SMILES) | MIC [µg/mL]
N#C[C@@H]1CC[C@@H]2CN1C(=O)N2OS(=O)(=O)[O-].[Na+] | ≤ 0.12

Source: ChEMBL document CHEMBL5247575 (J Med Chem, 2018)
